What was measured:
[1] = Anticancer activity against Swiss mouse EAT cells implanted in Swiss mouse assessed as tumor growth inhibition at 25 mg/kg, ip administered for 1 to 9 days measured on day 13 relative to control; type: functional; conditions: read-out: TGI
Method in brief: (§1)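 Solid tumor: 1 × 10^7 EAC cells (harvested from 8-10 day ascitic Swiss mice) injected intramuscularly into right thigh of male Swiss mice, day 0; randomized next day (n=7 treated, 10 control). Dosing i.p. days 1-9; saline 0.2 ml control, 5-FU 22 mg/kg reference.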

Mus musculus [2] = assay: Toxicity in Swiss mouse implanted with Swiss mouse EAT cells assessed as body weight at 15 mg/kg, ip administered for 1 to 9 days measured on day 5 (reference value: 22.6 g); type: organism-based; conditions: in vivo
Mus musculus [3] = assay: Toxicity in Swiss mouse implanted with Swiss mouse EAC cells assessed as body weight at 25 mg/kg, ip administered for 1 to 9 days measured on day 1 (reference value: 22.8 g); type: organism-based, Ehrlich; conditions: in vivo
[4] = Anticancer activity against Swiss mouse EAT cells implanted in Swiss mouse assessed as tumor growth inhibition at 15 mg/kg, ip administered for 1 to 9 days measured on day 13 relative to control; type: functional; conditions: read-out: TGI; method in brief: as §1
[5] = Anticancer activity against Swiss mouse EAC cells implanted in Swiss mouse assessed as tumor growth inhibition at 25 mg/kg, ip administered for 1 to 9 days measured on day 12 relative to control; type: functional; conditions: Ehrlich, read-out: TGI
Method in brief: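 Swiss mice given 1 × 10^7 EAC cells i.p. on day 0, randomized next day (treated n=7, control n=10). Compound given i.p. days 1-9; saline control (0.2 ml i.p.), 5-fluorouracil 20 mg/kg i.p. reference. Sacrificed day 12; ascitic fluid collected; % TGI from total peritoneal tumor cell count versus control.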

MCF7 [6] = assay: Induction of apoptosis in human MCF7 cells assessed as loss of mitochondrial membrane potential at 20 uM after 24 hrs by rhodamine-123-staining based FACS analysis (reference value: 7 % ); type: functional
Method in brief: (§2)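 Cells (MCF-7 or PC-3) exposed to indicated concentrations for 24 h; rhodamine-123 (5 µM) added 1 h before end. Cells collected, PBS-washed; fluorescence of 10,000 events read in FL-1 by flow cytometry, loss of mitochondrial potential scored as decreased intensity.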

[7] = Downregulation of PI3Kalpha expression in human MCF7 cells at 30 uM by Western blot analysis; type: functional, cell-based
Method in brief: (§3)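 MCF-7 or PC-3 cells (2 × 10^6) treated with compound, lysed (1 × 10^6 cells) in cold NP-40 buffer with protease inhibitors 30 min on ice, 12,000 g 10 min 4 °C. 50 µg protein per lane on SDS-PAGE, PVDF transfer, 5% milk block, primary antibody 2 h, HRP secondary 1 h, ECL on film; β-actin internal control.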

MCF7 [8] = assay: Induction of apoptosis in human MCF7 cells assessed as loss of mitochondrial membrane potential at 30 uM after 24 hrs by rhodamine-123-staining based FACS analysis (reference value: 7 % ); type: functional; method in brief: as §2
[9] = Downregulation of PI3Kbeta expression in human MCF7 cells at 30 uM by Western blot analysis; type: functional, cell-based; method in brief: as §3
Mus musculus [10] = assay: Toxicity in Swiss mouse implanted with Swiss mouse EAC cells assessed as mortality at 25 mg/kg, ip administered for 1 to 9 days measured on day 12; type: organism-based, Ehrlich; conditions: in vivo
Method in brief: (§4)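 1×10^7 EAC cells injected intraperitoneally into Swiss mice on day 0. Mice randomized next day: treated groups n=7, saline control n=10 (0.2 ml i.p.). Dosing i.p. days 1–9. Sacrifice on day 12; ascitic fluid collected from the peritoneal cavity. % tumor growth inhibition from total tumor cell count versus control. Body weight and mortality tracked.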

Mus musculus [11] = assay: Toxicity in Swiss mouse implanted with Swiss mouse EAT cells assessed as body weight at 15 mg/kg, ip administered for 1 to 9 days measured on day 1 (reference value: 21.6 g); type: organism-based; conditions: in vivo
MCF7 [12] = assay: Induction of cell cycle arrest in human MCF7 cells assessed as accumulation at G2 phase at 20 uM after 24 hrs by propidium iodide-staining based FACS analysis (reference value: 20 %); type: functional
Method in brief: (§5)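 MCF-7 or PC-3 cells treated at indicated concentrations for 24 h, pelleted, PBS-washed, fixed in ice-cold 70% ethanol overnight at 4 °C. RNase 0.2 mg/mL 1 h at 37 °C, propidium iodide 10 µg/mL 30 min dark. 10,000 events (FL2-A vs FL2-W) by flow cytometry; fractions in apoptosis/sub-G1, G1, S, G2-M.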

Mus musculus [13] = assay: Toxicity in Swiss mouse implanted with Swiss mouse EAC cells assessed as body weight at 25 mg/kg, ip administered for 1 to 9 days measured on day 12 (reference value: 28.4 g); type: organism-based, Ehrlich; conditions: in vivo
[14] = Downregulation of PI3Kgamma expression in human MCF7 cells at 30 uM by Western blot analysis; type: functional, cell-based; method in brief: as §3
MCF7 [15] = assay: Induction of cell cycle arrest in human MCF7 cells assessed as accumulation at G1 phase at 20 uM after 24 hrs by propidium iodide-staining based FACS analysis (reference value: 50 %); type: functional; method in brief: as §5
[16] = Downregulation of PI3Kbeta expression in human PC3 cells at 30 uM by Western blot analysis; type: functional, cell-based; conditions: PC-3; method in brief: as §3
[17] = Downregulation of PI3Kgamma expression in human PC3 cells at 30 uM by Western blot analysis; type: functional, cell-based; conditions: PC-3; method in brief: as §3
[18] = Cytotoxicity against human PC3 cells assessed as cell growth inhibition after 12 hrs by MTT assay; type: functional; conditions: PC-3, 12 h
PC-3 [19] = assay: Induction of cell cycle arrest in human PC3 cells assessed as accumulation at G1 phase at 30 uM after 24 hrs by propidium iodide-staining based FACS analysis (reference value: 39 %); type: functional; method in brief: as §5
PC-3 [20] = assay: Induction of apoptosis in human PC3 cells assessed as loss of mitochondrial membrane potential at 20 uM after 24 hrs by rhodamine-123-staining based FACS analysis (reference value: 5 % ); type: functional; method in brief: as §2
PC-3 [21] = assay: Induction of cell cycle arrest in human PC3 cells assessed as apoptotic cells at 20 uM after 24 hrs by propidium iodide-staining based FACS analysis (reference value: 2 %); type: functional
Method in brief: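 PC-3 cells exposed 24 h at indicated concentrations, pelleted, fixed overnight in ice-cold 70% ethanol at 4 °C, RNase 0.2 mg/mL at 37 °C 1 h, propidium iodide 10 µg/mL 30 min in dark; 10,000 events acquired (FL2-A vs FL2-W); DNA histograms modelled for apoptotic (sub-G1), G1, S and G2-M fractions.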

Mus musculus [22] = assay: Toxicity in Swiss mouse implanted with Swiss mouse EAC cells assessed as body weight at 70 mg/kg, ip administered for 1 to 9 days measured on day 9 (reference value: 27.7 g); type: organism-based, Ehrlich; conditions: in vivo
Mus musculus [23] = assay: Toxicity in Swiss mouse implanted with Swiss mouse EAC cells assessed as mortality at 70 mg/kg, ip administered for 1 to 9 days measured on day 12; type: organism-based, Ehrlich; conditions: in vivo; method in brief: as §4
[24] = Downregulation of PI3Kdelta expression in human PC3 cells at 30 uM by Western blot analysis; type: functional, cell-based; conditions: PC-3; method in brief: as §3
PC-3 [25] = assay: Induction of apoptosis in human PC3 cells assessed as loss of mitochondrial membrane potential at 10 uM after 24 hrs by rhodamine-123-staining based FACS analysis (reference value: 5 % ); type: functional; method in brief: as §2
PC-3 [26] = assay: Induction of apoptosis in human PC3 cells assessed as loss of mitochondrial membrane potential at 30 uM after 24 hrs by rhodamine-123-staining based FACS analysis (reference value: 5 % ); type: functional; method in brief: as §2

## N#CCc1ccc(Nc2ncnc3ccc(-c4ccc5[nH]ccc5c4)cc23)cc1
[1]
  inhibition in vivo at 25 mg/kg: 36.5%
Mus musculus [2]
  Activity: 20 g
Mus musculus [3]
  Activity: 20.57 g
[4]
  inhibition in vivo at 15 mg/kg: 34.3%
[5]
  inhibition in vivo at 25 mg/kg: 62%
MCF7 [6]
  Activity: 15%
[7]
  Activity: 44%
MCF7 [8]
  Activity: 20%
[9]
  Activity: 4%
Mus musculus [10]
  Activity: Non-Toxic
Mus musculus [11]
  Activity: 19.85 g
MCF7 [12]
  Activity: 7%
Mus musculus [13]
  Activity: 23.8 g
[14]
  Activity: 6%
MCF7 [15]
  Activity: 51%

## N#CCc1ccc(Nc2ncnc3ccc(-c4cncc5ccccc45)cc23)cc1
[16]
  Activity: 42%
[17]
  Activity: 20%
[18]
  GI50: 189 µM
PC-3 [19]
  Activity: 42%
PC-3 [20]
  Activity: 14%
PC-3 [21]
  Activity: 10%
Mus musculus [22]
  Activity: 23.71 g
Mus musculus [23]
  Activity: Non-Toxic
[24]
  Activity: 32%
PC-3 [25]
  Activity: 8%
PC-3 [26]
  Activity: 18%

— ChEMBL document CHEMBL3868583, “6-Aryl substituted 4-(4-cyanomethyl) phenylamino quinazolines as a new class of isoform-selective PI3K-alpha inhibitors” (Eur J Med Chem, 2016)
